Assay outcomes: PubChem, several laboratories
Sampled rows, rich in hits. Any-hit rate of the full collection: about 1.3%.
Arr AP2 block: inhibitors of beta-arrestin/AP2 binding, primary screen, biochemical, GPCR trafficking, flow cytometry. FITC-arrestin peptide / GST-AP2 beads; AP2 beta2 appendage carries R879A mutation. inhibition, % at 10 µM. hit rate 0.31% among 340,000;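 active means inhibition above a set limit, near 3 SD of compounds lacking own fluorescence, cut at about 54% in these data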
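System: GST-tagged AP2 beta2-adaptin appendage (R879A) on 4 µm glutathione beads / Reagent: FITC-arrestin peptide, 50 nM / Detection: HyperCyt-sampled flow cytometry, FL1 channel, ex 488/em 535 nm / Timing: 12 min plus 1 h, RT / Buffer or medium: PBS plus Tween 20 (0.05%) and BSA (0.1%)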
NTR1 agonist: agonists of human NTR1, primary screen, imaging, U2OS cells, beta-arrestin-GFP, high content | Neurotensin receptor type 1 (Homo sapiens), P30989 | NTR1-U2OS beta-arrestin-GFP spot imaging, agonist mode | activation, % at 20 µM | hit rate 0.17% among 330,000 | AID 493036, 2011;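 active means activation at or above 40% of the spot to cytoplasm intensity ratio, with at least 20 cells analyzed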
PLC-gamma1 inh: PLC-gamma1 enzyme inhibitors, primary screen, biochemical, fluorescence, purified enzyme; 1-phosphatidylinositol 4,5-bisphosphate phosphodiesterase gamma-1 (Homo sapiens), P19174; fluorogenic substrate; inhibition, % at 12.2 µM; hit rate 0.84% among 370,000; in the data active means inhibition above about 9.5%
Target sequence (P19174 whole entry, looked up): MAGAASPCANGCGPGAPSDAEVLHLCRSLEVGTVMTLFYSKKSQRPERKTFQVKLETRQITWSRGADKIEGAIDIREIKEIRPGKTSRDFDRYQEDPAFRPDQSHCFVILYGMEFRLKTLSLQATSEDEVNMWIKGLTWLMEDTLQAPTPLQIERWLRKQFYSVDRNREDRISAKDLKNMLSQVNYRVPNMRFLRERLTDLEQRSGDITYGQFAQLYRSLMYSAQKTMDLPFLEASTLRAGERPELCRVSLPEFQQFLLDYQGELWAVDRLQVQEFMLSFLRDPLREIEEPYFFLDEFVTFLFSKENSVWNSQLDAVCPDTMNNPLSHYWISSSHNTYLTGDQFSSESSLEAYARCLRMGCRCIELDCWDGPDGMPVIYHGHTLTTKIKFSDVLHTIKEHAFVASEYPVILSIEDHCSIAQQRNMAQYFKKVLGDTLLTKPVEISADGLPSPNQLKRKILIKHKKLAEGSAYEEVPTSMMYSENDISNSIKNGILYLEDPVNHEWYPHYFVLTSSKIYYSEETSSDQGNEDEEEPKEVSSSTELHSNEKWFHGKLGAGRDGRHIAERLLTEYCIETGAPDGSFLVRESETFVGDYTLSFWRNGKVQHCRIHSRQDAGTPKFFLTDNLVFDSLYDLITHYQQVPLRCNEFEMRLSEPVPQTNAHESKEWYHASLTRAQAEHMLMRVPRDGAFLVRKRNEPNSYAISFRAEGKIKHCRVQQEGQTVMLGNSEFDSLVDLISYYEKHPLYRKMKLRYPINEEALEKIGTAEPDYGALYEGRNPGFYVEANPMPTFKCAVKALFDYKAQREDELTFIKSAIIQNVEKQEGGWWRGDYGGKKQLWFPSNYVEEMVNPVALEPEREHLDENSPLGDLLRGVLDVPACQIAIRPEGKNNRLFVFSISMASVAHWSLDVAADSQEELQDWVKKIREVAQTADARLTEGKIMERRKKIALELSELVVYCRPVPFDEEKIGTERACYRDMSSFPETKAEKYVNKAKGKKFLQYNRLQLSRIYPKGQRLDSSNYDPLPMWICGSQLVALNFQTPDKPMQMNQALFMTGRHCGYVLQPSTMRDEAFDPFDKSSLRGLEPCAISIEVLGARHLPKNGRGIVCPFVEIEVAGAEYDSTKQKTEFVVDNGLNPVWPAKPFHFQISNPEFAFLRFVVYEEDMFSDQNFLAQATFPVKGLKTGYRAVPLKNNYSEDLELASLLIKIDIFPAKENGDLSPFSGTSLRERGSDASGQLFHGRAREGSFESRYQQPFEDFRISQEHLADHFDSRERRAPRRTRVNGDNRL
PLC-beta3 inh: human PLC-beta3 inhibitors, primary screen, biochemical, fluorescence; Purified PLC-beta3, fluorogenic substrate; inhibition, % at 12.2 µM; hit rate 0.18% among 370,000; AID 720704, 2013
PLCg1 ctr: PLC-gamma1 enzyme inhibitors, counter-screen for PLC-beta3 inhibitor project, biochemical, fluorescence; shares compounds with PLC-gamma1 inh; purified PLC-gamma1, fluorogenic substrate; inhibition, % at 12.3 µM; hit rate 3.1% among 3,300; in the data active means inhibition above about 9.5%
PLCb3 confirm: PLC-beta3 inhibitor confirmation, biochemical, fluorescence, purified enzyme; shares compounds with PLC-gamma1 inh; AID 743261, 2014; hit rate 1% among 3,300; fluorogenic substrate fluorescence; inhibition, % at 12.3 µM
Each line names hits and unclear results; the compound was inactive in the other large screens (follow-up assays come after a bar, where shown). Unless noted, no stated cut-off is given here; in the data, active means inhibition above about 11%; inactive means the rest.

CCOC(=O)N1CCN(C(=O)CN(c2cccc(C)c2)S(=O)(=O)c2ccc(C)cc2)CC1	PLC-gamma1 inh 20 | PLCg1 ctr inactive | PLCb3 confirm inactive
CCN(CC)C(=O)c1[nH]cnc1C(=O)Nc1ccccc1	none
Cc1cccc(OCCC(=O)Nc2ccc(F)c(F)c2)c1	PLC-gamma1 inh 9.7 | PLCg1 ctr inactive | PLCb3 confirm inactive
C#CCOCCOCCOCCNc1nc(N2CCOCC2)nc(N2CCN(C(=O)[C@H](CCC(=O)O)n3cc(C(N)CO)nn3)CC2)n1 (stereo partly drawn)	none (no result: Arr AP2 block, NTR1 agonist)
O=C(NCCc1c[nH]c2ccccc12)OCc1cn(Cc2ccc(F)c(F)c2)nn1	none (no result: Arr AP2 block, NTR1 agonist)
OCC[C@H]1C[C@H](O)[C@@H](O)[C@]2(CCCc3ccccc3O2)O1	PLC-beta3 inh 11 | PLCg1 ctr inactive | PLCb3 confirm inactive
CC(C)N1CCN(c2ccc(OCC3COC(Cn4cncn4)(c4ccc(Cl)cc4Cl)O3)cc2)CC1 (stereo not drawn)	PLC-gamma1 inh 9.8 (no result: NTR1 agonist) | PLCg1 ctr inactive | PLCb3 confirm inactive
Cc1cc(C)nc(N(C#N)CCOc2ccc(Cl)cc2)n1	PLC-gamma1 inh 9.8 | PLCg1 ctr inactive | PLCb3 confirm inactive
COCc1cc(N2CCN(C(=O)OC(C)(C)C)C[C@@H]2C)ccc1N1CC[C@H](O)C1	none (no result: Arr AP2 block, NTR1 agonist)
CCN(C(=O)[C@@H](C)[C@@H](O)c1ccc(C(C)=O)cc1)c1ccccc1	none (no result: Arr AP2 block, NTR1 agonist)
Cc1ccc(C)c(S(=O)(=O)c2c(C)cc(C)nc2Cl)c1	none
CC(NS(=O)(=O)c1ccc2c(c1)C(=O)c1cc(S(=O)(=O)NC(C)C(=O)O)ccc1-2)C(=O)O (stereo not drawn)	PLC-gamma1 inh 15 | PLCg1 ctr inactive | PLCb3 confirm inactive
COc1ccc(Nc2nc(N)c([N+](=O)[O-])c(NCCO)n2)cc1	none
COc1ccc(NC(=O)c2cc(-c3ccc(C)cc3)on2)cc1OC	none
O=C(CSc1nnc(-c2ccc(S(=O)(=O)N3CCCC3)cc2)o1)NCC1CCCO1 (stereo not drawn)	none
Cc1ccc(NC(=O)/C(C#N)=N/Nc2ccc(C(=O)O)cc2)c(C)c1	none
O=C(O)c1ccc(-c2nnn(Cc3ccccc3F)n2)cc1	PLC-gamma1 inh 11 | PLCg1 ctr inactive | PLCb3 confirm inactive
CN(C)c1cccc(/C=C2\CC3(OC(=O)c4cccc(F)c4)CCCN2C3)c1 (stereo not drawn)	none (no result: Arr AP2 block, NTR1 agonist)
O=[N+]([O-])c1ccc(CSc2nc3ncc(Br)cc3[nH]2)cc1	PLC-gamma1 inh 11.3 | PLCg1 ctr inactive | PLCb3 confirm inactive
Cn1c(SC2CCCC2)nnc1-c1ccco1	none (no result: Arr AP2 block, NTR1 agonist)
CCCNC(=O)c1cc2c(C(F)(F)F)nn(C)c2s1	PLC-gamma1 inh 13 | PLCg1 ctr inactive | PLCb3 confirm inactive
CC(NS(=O)(=O)c1ccccc1)C1COc2ccccc2O1 (stereo not drawn)	none
COc1ccc2c(c1)CNC2CS(=O)(=O)NC1CCCC1 (stereo not drawn)	none (no result: Arr AP2 block, NTR1 agonist)
O=[N+]([O-])c1ccc(NC(=S)NCc2ccncc2)cc1	none
CCOC(=O)N1CCN(C(=O)c2ccc(N(Cc3ccc(C)cc3)S(C)(=O)=O)cc2)CC1	PLC-gamma1 inh 12 | PLCg1 ctr inactive | PLCb3 confirm inactive
COc1ccc(C2=NN(C(=O)CSC3=NN4CCCC(=O)N=C4S3)C(c3cccc(OC)c3OC)C2)cc1 (stereo not drawn)	PLC-gamma1 inh 9.7 | PLCg1 ctr inactive | PLCb3 confirm inactive
CCOc1ccc(/C=C/c2c([N+](=O)[O-])c(=O)n(C)c(=O)n2C)cc1	PLC-gamma1 inh 11 | PLCg1 ctr inactive | PLCb3 confirm inactive
Cc1[nH]c(=O)c(C#N)c(C)c1CSc1ncccn1	PLC-gamma1 inh 12 | PLCg1 ctr inactive | PLCb3 confirm inactive
COc1cc(/C=N/Nc2nc(Nc3ccccc3)nc(N3CCCCC3)n2)ccc1OCC(=O)O	PLC-gamma1 inh 11.6 | PLCg1 ctr inactive | PLCb3 confirm inactive
Cc1occc1-c1nnc(SCC(=O)Nc2ccccc2)n1CCc1ccccc1	none
